The entries come from a sample that favours hits as a whole.
T cruzi intra: blocks T. cruzi growth inside host cells; activity score (inhibition), % at 5.01 µM; AID 651903; 4.9% of 22,000 active; intracellular Trypanosoma cruzi in host cells, plate reader; in the data active = activity score above about 55%;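 also: parasites and compound incubated about four days before reading; 0% = median of neutral control wells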
INS-1E ATP HTS: rescue of cytokine-induced death in INS-1E beta cells; 0.1% of 20,000 active; protection from cytokine-induced ATP loss, % at 10 µM; INS-1E cytokine-induced death, ATP luminescence, 48 h; normalised: neutral wells 0, positive control 100;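 active = mean replicate protection from cytokine-induced ATP loss at least 50% and at least 75% of replicates each reaching 50%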
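Assay system: INS-1E rat insulinoma cells. Amount: 8000 cells per well. Medium: phenol-red-free RPMI with 5% fetal bovine serum. Reagent: IL-1β, TNF-α and IFN-γ cytokine mix. Doses: one compound concentration, pin transfer. Schedule: 48 h co-treatment, 10 min post-lysis read. Detection: CellTiter-Glo luminescence measuring cellular ATP.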
A1 apoptosis 2: blocks A1, raising caspase activity. 24,000 tested, under 10 active. caspase activation, % (concentration not given with the values). AID 2465. MEF A1-2A-BIM cells, caspase-Glo luminescence, 3 h; percent of clofoctol response, DMSO zero; in the data active = caspase activation above about 5.9%
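Material: mouse embryonic fibroblasts co-expressing A1 and BIM (A1-2A-BIM), primed for A1 dependence / Quantity: 2500 cells/well / Buffer or medium: RPMI-1640 growth medium with 10% FBS / Doses: 50 nL compound per well, pinned / Schedule: 3 h compound exposure at 37 °C / Signal: Caspase-Glo luminescence (DEVD substrate) / Measure: Caspase-3/7 activation, seen as rise in luminescence signal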
Numbers without * were called inactive; · = not tested or not shown.

SMILES | T cruzi intra | INS-1E ATP HTS | A1 apoptosis 2
C[C@H](CO)N1C[C@H](C)[C@@H](CN(C)Cc2ccc(-c3ccccc3)cc2)Oc2ccc(NS(=O)(=O)c3ccccc3)cc2C1=O | 41* | · | 0
Cc1ccc(S(=O)(=O)Nc2ccc3c(c2)C(=O)N([C@H](C)CO)C[C@@H](C)[C@H](CN(C)C(=O)Cc2ccccc2)OCCCC[C@@H](C)O3)cc1 | · | · | 0
C[C@H]1CN([C@@H](C)CO)C(=O)Cc2cc(NC(=O)CCN3CCOCC3)ccc2O[C@@H]1CN(C)S(C)(=O)=O | -13 | 6 | 0
C[C@@H]1CN([C@@H](C)CO)C(=O)Cc2cc(NC(=O)Nc3ccc(C(F)(F)F)cc3)ccc2O[C@H]1CN(C)Cc1ccccc1 | · | · | 0
C[C@@H]1CN([C@@H](C)CO)C(=O)Cc2cc(NC(=O)Nc3cccc4ccccc34)ccc2O[C@H]1CN(C)CC1CC1 | · | · | 1
C[C@H]1CN([C@@H](C)CO)C(=O)c2cc(NC(=O)Nc3cccc4ccccc34)ccc2O[C@H]1CN(C)Cc1ccccc1 | -16 | -5 | 1
Cc1ccc(S(=O)(=O)Nc2cccc3c2O[C@@H](CN(C)Cc2ccc(C(=O)Nc4ccccc4N)cc2)[C@@H](C)CN([C@H](C)CO)C3=O)cc1 | 57* | 5 | 0
C[C@H]1CN([C@@H](C)CO)C(=O)c2cc(NC(=O)Nc3cccc4ccccc34)ccc2O[C@H]1CN(C)Cc1ccc(-c2ccccc2)cc1 | 19 | · | 0
COc1ccc(S(=O)(=O)Nc2ccc3c(c2)CC(=O)N([C@H](C)CO)C[C@H](C)[C@H](CN(C)Cc2ccc(Oc4ccccc4)cc2)O3)cc1 | 22 | -16 | ·
C[C@H](CO)N1C[C@H](C)[C@H](CN(C)S(=O)(=O)c2ccccc2)Oc2ncc(C#Cc3ccc(C(F)(F)F)cc3)cc2C1=O | 78* | · | 1
C[C@H](CO)N1C[C@H](C)[C@H](CN(C)Cc2ccc(Cl)c(Cl)c2)Oc2ccc(NC(=O)c3ccncc3)cc2C1=O | 24 | 2 | ·
C[C@H](CO)N1C[C@H](C)[C@H](CN(C)S(C)(=O)=O)Oc2ncc(C#Cc3cccc(F)c3)cc2C1=O | -6 | · | ·
C[C@@H]1CN([C@@H](C)CO)C(=O)c2cc(NC(=O)Nc3cccc4ccccc34)ccc2O[C@@H]1CN(C)S(=O)(=O)c1ccc(F)cc1 | 28 | -13 | -1
Cc1ccc(S(=O)(=O)Nc2ccc3c(c2)CC(=O)N([C@@H](C)CO)C[C@H](C)[C@@H](CN(C)S(=O)(=O)c2ccc(C)cc2)O3)cc1 | -6 | 2 | ·
C[C@@H]1CN([C@H](C)CO)C(=O)Cc2cc(NC(=O)CCCCCC(=O)Nc3ccccc3N)ccc2O[C@H]1CN(C)C(=O)Nc1cccc2ccccc12 | -60 | 1 | ·
C[C@@H]1CN([C@H](C)CO)C(=O)c2cccc(NC(=O)c3nc4ccccc4s3)c2O[C@@H]1CN(C)C(=O)Nc1ccc(C(F)(F)F)cc1 | -26 | -67 | ·
Cc1ccc(S(=O)(=O)Nc2ccc3c(c2)C(=O)N([C@H](C)CO)C[C@H](C)[C@@H](CN(C)Cc2ccc(-c4ccccc4)cc2)O3)cc1 | -23 | -3 | ·
C[C@H]1CN([C@@H](C)CO)C(=O)c2cccc(NC(=O)c3ccncc3)c2O[C@@H]1CN(C)CC1CCCCC1 | 86* | -16 | 0
C[C@H]1CN([C@@H](C)CO)C(=O)c2cc(NC(=O)Nc3cccc4ccccc34)ccc2O[C@@H]1CN(C)Cc1ccc(Oc2ccccc2)cc1 | 81* | -26 | 0
Cc1ccc(S(=O)(=O)Nc2ccc3c(c2)C(=O)N([C@H](C)CO)C[C@@H](C)[C@@H](CN(C)Cc2ccc(-c4ccccc4)cc2)O3)cc1 | 30 | -20 | 3
C[C@H](CO)N1C[C@H](C)[C@H](CN(C)S(=O)(=O)c2ccccc2)Oc2ccc(NC(=O)C3CCCCC3)cc2C1=O | -7 | -5 | 0
C[C@@H]1CN([C@H](C)CO)C(=O)Cc2cc(N(C)C)ccc2O[C@H]1CN(C)Cc1ccc2c(c1)OCO2 | 69* | -8 | 2
COc1ccc(S(=O)(=O)Nc2ccc3c(c2)C(=O)N([C@H](C)CO)C[C@@H](C)[C@@H](CN(C)Cc2ccc(Oc4ccccc4)cc2)O3)cc1 | -12 | -14 | ·
COc1ccc(S(=O)(=O)Nc2ccc3c(c2)CC(=O)N([C@@H](C)CO)C[C@@H](C)[C@@H](CN(C)Cc2ccc(-c4ccccc4)cc2)O3)cc1 | 64* | -32 | 0
C[C@@H]1CN([C@H](C)CO)C(=O)Cc2cc(N(C)C)ccc2O[C@H]1CN(C)Cc1ccc(Oc2ccccc2)cc1 | 57* | -27 | ·
SMILES | T cruzi intra | INS-1E ATP HTS | A1 apoptosis 2
[N-]=[N+]=NCc1ccccc1C[C@]1(C(=O)NCC(O)CO)N=C(c2ccc(OCCCO)cc2)O[C@H]1c1ccccc1 (some centres undefined) | · | · | -1
C[C@@H]1CN([C@@H](C)CO)C(=O)c2cc(NC(=O)Nc3ccccc3)ccc2O[C@@H](C)CCCCO[C@@H]1CN(C)C(=O)Nc1cccc2ccccc12 | · | · | 0
C[C@H]1CN([C@@H](C)CO)C(=O)c2cccc(NC(=O)c3ccncc3)c2O[C@H]1CN(C)CC1CCCCC1 | 57* | 4 | 0
C[C@@H]1CN([C@H](C)CO)C(=O)c2cccc(NS(=O)(=O)c3ccccc3)c2O[C@@H]1CN(C)Cc1ccc(C(=O)Nc2ccccc2N)cc1 | 75* | 11 | ·
C[C@@H]1CN([C@@H](C)CO)C(=O)c2cc(NC(=O)C3CCCCC3)ccc2O[C@H]1CN(C)Cc1ccc(C(F)(F)F)cc1 | 14 | -12 | ·
C[C@H]1CN([C@@H](C)CO)C(=O)c2cc(N(C)C)ccc2O[C@@H]1CN(C)Cc1ccc(Oc2ccccc2)cc1 | 14 | 0 | ·
C[C@H]1CN([C@@H](C)CO)C(=O)c2cccc(NC(=O)c3ccc(-c4nccs4)cc3)c2O[C@H]1CN(C)C(=O)Nc1ccc(C(F)(F)F)cc1 | 24 | -11 | ·
C[C@H](CO)N1C[C@H](C)[C@H](CN(C)Cc2ccc(C(=O)Nc3ccccc3N)cc2)Oc2ccc(NC(=O)Nc3ccc4c(c3)OCO4)cc2C1=O | 74* | -3 | 0
C[C@@H]1CN([C@@H](C)CO)C(=O)c2cc(NC(=O)Cc3cn(C)c4ccccc34)ccc2O[C@H]1CN(C)S(=O)(=O)c1ccccc1 | -11 | -4 | ·
COc1ccc(S(=O)(=O)N(C)C[C@@H]2Oc3c(NC(=O)C4CC4)cccc3C(=O)N([C@H](C)CO)C[C@@H]2C)cc1 | -20 | 3 | -1
C[C@H](CO)N1C[C@H](C)[C@H](CN(C)S(=O)(=O)c2ccccc2)OCc2cnnn2CCCC1=O | -11 | · | ·
COc1ccc(NC(=O)Nc2ccc3c(c2)CC(=O)N([C@H](C)CO)C[C@@H](C)[C@@H](CN(C)Cc2ccc(C(F)(F)F)cc2)O3)cc1 | 67* | -11 | ·
COc1ccc(S(=O)(=O)Nc2ccc3c(c2)C(=O)N([C@H](C)CO)C[C@H](C)[C@H](CN(C)C(=O)Cc2ccccc2)OCCCC[C@H](C)O3)cc1 | · | · | 2
C[C@@H]1CCCCO[C@H](CN(C)Cc2ccc(Cl)c(Cl)c2)[C@@H](C)CN([C@H](C)CO)C(=O)c2cc(NC(=O)Nc3ccc4c(c3)OCO4)ccc2O1 | 69* | -26 | ·

Screens from PubChem BioAssay.
